Bioassay records as filed in PubChem BioAssay.
In the library only some 2.6% were active in any assay of this set; here they are far more common.
FGF22 binding: binders of recombinant human FGF22 by thermal shift | SYPRO orange fluorescence; percent of sucrose octasulfate shift, DMSO zero | activity (Tm shift, normalised), % at 9.99 µM | 1.5% of 340,000 active | AID 651658;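 active = mean Tm shift, scaled 0 neutral to 100 positive control, at about 1.3% or above, every replicate too, limit read from the data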
Target sequence (Q9HCT0 whole entry, looked up): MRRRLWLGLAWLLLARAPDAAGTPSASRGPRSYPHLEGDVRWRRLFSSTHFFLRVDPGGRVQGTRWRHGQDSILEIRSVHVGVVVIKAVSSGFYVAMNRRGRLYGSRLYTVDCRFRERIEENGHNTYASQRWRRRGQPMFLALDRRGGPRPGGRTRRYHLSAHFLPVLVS
Casp6 inh: caspase-6 (human) enzyme inhibition. 0.53% of 350,000 active. inhibition, % at 12.5 µM. P55212. purified caspase-6, Z-VEID-R110 cleavage fluorescence;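 active = mean inhibition across replicates at least about 35%, with every replicate also reaching that limit, limit read from the data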;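 note: 0% = median of neutral control wells and 100% = no fluorescence left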
Target sequence (P55212 24-179 limits assumed): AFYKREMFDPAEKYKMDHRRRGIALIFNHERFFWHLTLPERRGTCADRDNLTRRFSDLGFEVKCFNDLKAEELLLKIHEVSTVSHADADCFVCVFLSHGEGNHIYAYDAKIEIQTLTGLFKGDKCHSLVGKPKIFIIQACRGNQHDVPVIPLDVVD
Target sequence (P55212 194-293 limits assumed): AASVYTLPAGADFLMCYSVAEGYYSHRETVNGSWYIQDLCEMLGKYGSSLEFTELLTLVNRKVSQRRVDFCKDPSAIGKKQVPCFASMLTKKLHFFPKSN
UCH37 inh: human UCH37 deubiquitinating enzyme inhibition | Q9Y5K5 | purified proteasome/UCH37, Ub-AMC cleavage fluorescence | inhibition, % (concentration not given with the values) | 0.33% of 330,000 active;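 active = mean inhibition over replicate wells above about 20%, limit read from the data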;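 note: 0% = compound-free wells with enzyme and 100% = wells lacking proteasome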
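Material: Human UCH37 enzyme supplied as purified proteasome complex | Schedule: 30 min compound-proteasome preincubation then 25 min substrate reaction, room temperature | Detection: AMC fluorescence from Ub-AMC cleavage, excitation 355 nm, emission 460 nm | Benchmarks: Wells without proteasome as full block, compound-free enzyme plus substrate as uninhibited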
SIRT5 block: blocks human SIRT5 desuccinylation of peptide; Q9NXA8; Purified SirT5, succinyl-peptide AMC, trypsin-coupled fluorescence; inhibition, % at 15 µM; 1.1% of 330,000 active; in the data active = inhibition above about 15%
NSD2 inh: NSD2 (human) methyltransferase inhibition. O96028. NSD2 peptide methylation, AlphaScreen, 120 min. inhibition, % at 12.5 µM. 0.54% of 310,000 active; in the data active = inhibition above about 50%
The depositor's hits bear a star; ! = a repeat was not active.

`C/C=C/c1ccc2c(c1)O[C@H](CN(C)Cc1ccccc1)[C@@H](C)CN([C@H](C)CO)S2(=O)=O` gave FGF22 binding 0, Casp6 inh -1 and SIRT5 block 12.
Screening CC1(C)OC(=O)C(=Cc2ccc(-c3ccc(S(N)(=O)=O)cc3)o2)C(=O)O1 returned FGF22 binding 0, Casp6 inh 53*, UCH37 inh 5, SIRT5 block 3 and NSD2 inh 37.
`Cc1noc(C)c1NC(=O)Nc1cccc2c1O[C@H](CN(C)C(=O)Nc1ccc(C(F)(F)F)cc1)[C@H](C)CN([C@H](C)CO)C2=O` gave SIRT5 block -7.
For O=C(C[C@H]1C=C[C@@H](NC(=O)C2CCC2)[C@H](CO)O1)NCC1CC1 the results were FGF22 binding 0, Casp6 inh 1 and SIRT5 block 1.
For Cc1ccc(S(=O)(=O)O)c(C)c1N1CCCC1=O the results were UCH37 inh 5 and NSD2 inh -7.
COc1ccc(/C=C(\NC(=O)c2ccc([N+](=O)[O-])cc2)C(=O)N2CCOCC2)cc1 was read as FGF22 binding 43*, Casp6 inh -1, UCH37 inh 10, SIRT5 block -2 and NSD2 inh -2.
For COCC(=O)Nc1ccc2c(c1)C(=O)N(C)[C@@H]1CC[C@@H](CC(=O)OC)O[C@@H]1CO2 the results were FGF22 binding 0.
Screening C[C@@H]1CN([C@H](C)CO)C(=O)c2cc(NS(=O)(=O)c3cn(C)cn3)ccc2O[C@H]1CN(C)CC1CCCCC1 returned FGF22 binding 0, Casp6 inh 2 and SIRT5 block 17*.
CN(C)CC(=O)N[C@H]1CC[C@H](CCn2cc(C3CCCC3)nn2)O[C@@H]1CO was read as FGF22 binding 0, Casp6 inh 0 and SIRT5 block 3.
`CC(=O)N1CCN(c2ccccc2NC(=O)c2ccc(Br)o2)CC1` gave FGF22 binding 0, Casp6 inh 9, UCH37 inh 1, SIRT5 block 27* and NSD2 inh 1.
For C[C@@H]1CN([C@H](C)CO)C(=O)c2cc(NS(=O)(=O)c3ccc(Cl)cc3)ccc2O[C@@H](C)CCCCO[C@@H]1CN(C)Cc1ccc(C(F)(F)F)cc1 the results were FGF22 binding 0, Casp6 inh 0 and SIRT5 block 17*.
Screening C/C=C/c1ccc([C@@H]2[C@@H](CO)N(C(=O)NC(C)C)[C@H]2CN(C)C(=O)CC)cc1 returned FGF22 binding 0 and SIRT5 block 1.
`Cc1ccc(S(=O)(=O)N[C@@H]2C=C[C@H](CC(=O)NCCc3ccncc3)O[C@H]2CO)cc1` gave FGF22 binding 0, Casp6 inh 0 and SIRT5 block -7.
COc1ccc(C=NNC(=O)C(=O)N2CCN(c3ccccc3OC)CC2)cc1 was read as UCH37 inh 2.
O=C(CN1CCOCC1)NCC[C@@H]1CC[C@H](NS(=O)(=O)c2ccc(F)cc2)[C@H](CO)O1 was read as FGF22 binding 0, Casp6 inh -2 and SIRT5 block -2.
`Cc1ccc(CNC(=O)Cc2csc(Nc3nc(=S)[nH]c4ccccc34)n2)cc1` gave FGF22 binding 0, Casp6 inh 41*, UCH37 inh -41, SIRT5 block 0 and NSD2 inh 0.
COC(=O)[C@]1(Cc2ccccc2)N=C(c2ccc(OCCCO)cc2)O[C@@H]1c1ccccc1CN=[N+]=[N-] was read as FGF22 binding -1, Casp6 inh 3 and SIRT5 block 1.
For CC(=O)N1CCN(C(=O)COc2ccccc2C(=O)Nc2ccccc2)CC1 the results were FGF22 binding 43*, Casp6 inh 8, UCH37 inh 2, SIRT5 block -3 and NSD2 inh -3.
Cc1cc(C)c2nc(N3C(=O)C(O)=C(C(=O)c4ccco4)C3c3ccco3)sc2c1 (configuration not stated) was read as FGF22 binding 0, Casp6 inh 68*, SIRT5 block 2 and NSD2 inh 0.
For O=C(O)c1cc(-c2ccc(/C=N/N3C(=O)C4C5C=CC(C6CC56)C4C3=O)o2)ccc1Cl (configuration not stated) the results were FGF22 binding 43*, Casp6 inh 23, SIRT5 block 4 and NSD2 inh 16.
`COCCNC(=S)NN=Cc1ccc([N+](=O)[O-])cc1` gave UCH37 inh 6.
For Cc1ccc(S(=O)(=O)N[C@H]2CC[C@@H](CCNS(=O)(=O)Cc3ccccc3)O[C@H]2CO)cc1 the results were FGF22 binding 0, Casp6 inh 2 and SIRT5 block 2.
For C[C@H](NC(=O)N(C)C[C@H]1OCc2ccccc2-c2c(n(C)c3ccccc23)C(=O)N([C@@H](C)CO)C[C@H]1C)c1ccccc1 the results were FGF22 binding 0, Casp6 inh 0 and SIRT5 block 3.
O=C1C(NS(=O)(=O)c2cccs2)=C(N2CCOCC2)C(=O)c2ccccc21 was read as FGF22 binding 0, Casp6 inh 7, UCH37 inh 9, SIRT5 block 0 and NSD2 inh 33.
For CCC12CN3CC(CC)(CN(C1)C3c1ccc([N+](=O)[O-])o1)C2=O (configuration not stated) the results were FGF22 binding 43*, Casp6 inh -3, UCH37 inh 4, SIRT5 block -2 and NSD2 inh -5.
CC=Cc1ccc2n(c1=O)C[C@@H]1[C@@H](CO)[C@H](C(=O)NC3CCCC3)N(CCC)[C@H]21 (mixture of isomers) was read as Casp6 inh 1 and SIRT5 block 15*.
Nc1ncnc2nc[nH]c12 was read as FGF22 binding 0, Casp6 inh -2, UCH37 inh -3 and SIRT5 block 44*!.
`Cc1nnsc1C(=O)N1CCCC(Nc2ccc(F)c(F)c2)C1` (configuration not stated) gave FGF22 binding 57*, Casp6 inh 0, UCH37 inh 0, SIRT5 block -4 and NSD2 inh 5.
`O=C(CCS(=O)(=O)Cc1ccc(Cl)cc1)NCCCN1CCN(c2ccccc2F)CC1` gave UCH37 inh 0 and NSD2 inh 19.
Screening O=C(O)CSc1c2c(nc3cc(C(=O)Nc4cccc(C(F)(F)F)c4)ccc13)CCC2 returned FGF22 binding 0, Casp6 inh 79*, UCH37 inh 6, SIRT5 block 8 and NSD2 inh 2.
For O=C(N/C(=C\c1cccnc1)C(=O)N1CCOCC1)c1cccc(Br)c1 the results were UCH37 inh 6 and NSD2 inh -1.
Screening O=C(C[C@@H]1CC[C@H](NC(=O)Nc2ccc3c(c2)OCO3)[C@@H](CO)O1)NCc1ccc(Cl)cc1 returned FGF22 binding 1, Casp6 inh 0 and SIRT5 block -3.
`COc1ccc(N2CCN(C(=O)CSc3ccc(C)cc3)CC2)cc1` gave FGF22 binding 44*, Casp6 inh -1, UCH37 inh 5, SIRT5 block -4 and NSD2 inh -5.
